Assays:
Ovis aries [1] = species: Ovis aries; experiment: Inhibition of sheep brain tubulin polymerization at 2 x 10 '-5 M after 10 mins by turbidimetry
Method in brief: (§1)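 Microtubule protein was purified from sheep brain by two assembly/disassembly cycles (37 °C/0 °C) in 100 mM MES pH 6.6, 1 mM EGTA, 0.5 mM MgCl2. Compound in DMSO (1 µL) was added to 150 µL microtubule solution, incubated 10 min at 37 °C then 5 min at 0 °C, and turbidity read at 350 nm. Single tests were at ~2 × 10^-5 M; IC50 was also expressed relative to deoxypodophyllotoxin IC50.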

KB [2] = experiment: Cytotoxicity against human KB cells assessed as growth inhibition at 10 '-6 M after 72 hrs by MTS assay; type: functional; conditions: read-out: GI
Method in brief: (§2)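 Cells seeded at 600 per well, dosed 24 h later from DMSO stocks over 0.5 nM–10 µM (DMSO 1% final in controls). KB was grown in D-MEM with 10% fetal calf serum; HL60 in complete RPMI. After 72 h, MTS was added for 3 h at 37 °C and A490 read. Inhibition % = (1 − OD treated/OD control) × 100, in triplicate; IC50 runs were in duplicate.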

HL-60 [3] = experiment: Cell cycle arrest in human HL60 cells assessed as accumulation at Sub G1 phase at 100 nM after 48 hrs by propidium iodide based flow cytometry analysis (reference value: 4 %); type: functional
HL-60 [4] = experiment: Cell cycle arrest in human HL60 cells assessed as accumulation at S phase at 100 nM after 24 hrs by propidium iodide based flow cytometry analysis (reference value: 22.3 %); type: functional
HL-60 [5] = experiment: Cell cycle arrest in human HL60 cells assessed as accumulation at S phase at 100 nM after 48 hrs by propidium iodide based flow cytometry analysis (reference value: 20.9 %); type: functional
HL-60 [6] = experiment: Cell cycle arrest in human HL60 cells assessed as accumulation at G2/M phase at 100 nM after 24 hrs by propidium iodide based flow cytometry analysis (reference value: 24.8 %); type: functional
HL-60 [7] = experiment: Induction of apoptosis in human HL60 cells assessed as viable cells at 100 nM after 24 hrs using annexin-V-PE/7-AAD staining by flow cytometry analysis (reference value: 90.8 %); type: functional; conditions: HL-60, 24 h, read-out: Activity
HL-60 [8] = experiment: Induction of apoptosis in human HL60 cells assessed as late apoptotic cells at 100 nM after 24 hrs using annexin-V-PE/7-AAD staining by flow cytometry analysis (reference value: 0.8 %); type: functional
HL-60 [9] = experiment: Cytotoxicity against human HL60 cells after 72 hrs by MTS assay; type: functional, cell-based; conditions: HL-60, 72 h; method in brief: as §2
KB [10] = experiment: Cytotoxicity against human KB cells after 72 hrs by MTS assay; type: functional, cell-based; method in brief: as §2
HL-60 [11] = experiment: Induction of apoptosis in human HL60 cells assessed as late apoptotic cells at 100 nM after 48 hrs using annexin-V-PE/7-AAD staining by flow cytometry analysis (reference value: 0.6 %); type: functional
HL-60 [12] = experiment: Cell cycle arrest in human HL60 cells assessed as accumulation at G2/M phase at 100 nM after 48 hrs by propidium iodide based flow cytometry analysis (reference value: 23.9 %); type: functional
HL-60 [13] = experiment: Induction of apoptosis in human HL60 cells assessed as early apoptotic cells at 100 nM after 48 hrs using annexin-V-PE/7-AAD staining by flow cytometry analysis (reference value: 14.7 %); type: functional
HL-60 [14] = experiment: Cell cycle arrest in human HL60 cells assessed as accumulation at G0/G1 phase at 100 nM after 48 hrs by propidium iodide based flow cytometry analysis (reference value: 51.2 %); type: functional
HL-60 [15] = experiment: Cell cycle arrest in human HL60 cells assessed as accumulation at Sub G1 phase at 100 nM after 24 hrs by propidium iodide based flow cytometry analysis (reference value: 2.3 %); type: functional
HL-60 [16] = experiment: Induction of apoptosis in human HL60 cells assessed as early apoptotic cells at 100 nM after 24 hrs using annexin-V-PE/7-AAD staining by flow cytometry analysis (reference value: 7.5 %); type: functional
HL-60 [17] = experiment: Cell cycle arrest in human HL60 cells assessed as accumulation at G0/G1 phase at 100 nM after 24 hrs by propidium iodide based flow cytometry analysis (reference value: 50.6 %); type: functional
HL-60 [18] = experiment: Induction of apoptosis in human HL60 cells assessed as viable cells at 100 nM after 48 hrs using annexin-V-PE/7-AAD staining by flow cytometry analysis (reference value: 83.9 %); type: functional; conditions: HL-60, 48 h, read-out: Activity
Ovis aries [19] = species: Ovis aries; experiment: Ratio of compound IC50 to DPPT IC50 for sheep brain tubulin; method in brief: as §1
[20] = Inhibition of sheep brain tubulin polymerization after 10 mins by turbidimetry analysis; set-up: species or system Ovis aries; method in brief: as §1
HL-60 [21] = experiment: Cytotoxicity against human HL60 cells assessed as growth inhibition after 72 hrs by MTS assay; conditions: HL-60, 72 h

| SMILES | inhibition of growth at 1 µM (KB [2]) [%] | Activity (HL-60 [3]) [%] | Activity (HL-60 [4]) [%] | Activity (HL-60 [5]) [%] | Activity (HL-60 [6]) [%] | viability at 0.1 µM (HL-60 [7]) [%] | Activity (HL-60 [8]) [%] | Activity (HL-60 [11]) [%] | Activity (HL-60 [12]) [%] | Activity (HL-60 [13]) [%] | Activity (HL-60 [14]) [%] | Activity (HL-60 [15]) [%] | Activity (HL-60 [16]) [%] | Activity (HL-60 [17]) [%] | viability at 0.1 µM (HL-60 [18]) [%] | other results |
| --- | --- | --- | --- | --- | --- | --- | --- | --- | --- | --- | --- | --- | --- | --- | --- | --- |
| COc1ccc(/C=C2\Oc3c(cc(OC)c(OC)c3OC)C2=O)cc1[N+](=O)[O-] | 0 |  |  |  |  |  |  |  |  |  |  |  |  |  |  | inhibition (Ovis aries [1]): 12% |
| COc1ccc(-c2cc(=O)c3c(OC)c(OC)c(OC)c(OC)c3o2)cc1N | 6 |  |  |  |  |  |  |  |  |  |  |  |  |  |  |  |
| COc1ccc(/C=C2\Oc3c(cc(OC)c(OC)c3OC)C2=O)cc1N | 98 | 14 | 18.7 | 22.5 | 28.4 | 85.4 | 1.5 | 1.1 | 20.8 | 16.4 | 42.6 | 13.9 | 12.1 | 39 | 81.7 | IC50 (HL-60 [9]): 0.18 µM; IC50 (KB [10]): 0.4 µM; inhibition (Ovis aries [1]): 33% |
| COc1ccc(-c2oc3c(OC)c(OC)c(OC)cc3c(=O)c2OC)cc1N | 84 |  |  |  |  |  |  |  |  |  |  |  |  |  |  |  |
| COc1ccc(/C=C2\Oc3c(OC)c(O)c(OC)c(OC)c3C2=O)cc1N | 0 |  |  |  |  |  |  |  |  |  |  |  |  |  |  |  |
| COc1ccc(/C=C2\Oc3c(OC)c(OC)c(OC)c(O)c3C2=O)cc1N | 0 |  |  |  |  |  |  |  |  |  |  |  |  |  |  |  |
| COc1ccc(-c2oc3c(OC)c(OC)c(OC)c(OC)c3c(=O)c2OC)cc1N | 17 |  |  |  |  |  |  |  |  |  |  |  |  |  |  |  |
| COc1ccc(-c2oc3c(OC)c(OC)c(OC)c(O)c3c(=O)c2OC)cc1N | 99 | 19.1 | 17.5 | 26.5 | 33.3 | 74.2 | 2.1 | 1.9 | 21.3 | 41 | 33.1 | 8.9 | 22.8 | 40.3 | 56.3 | IC50 (HL-60 [9]): 0.055 µM; Ratio IC50 (Ovis aries [19]): 4; IC50 [20]: 9 µM |
| COc1ccc(-c2coc3c(OC)c(OC)c(OC)c(O)c3c2=O)cc1N | 0 |  |  |  |  |  |  |  |  |  |  |  |  |  |  |  |
| COc1ccc(/C=C2\Oc3c(cc(OC)c(OC)c3OC)C2=O)c(O)c1O |  | 23.2 | 23.7 | 28.2 | 52.5 | 84.1 | 1.9 | 0.8 | 17.2 | 21.1 | 31.4 | 14 | 12.9 | 9.8 | 77.1 | IC50 (HL-60 [21]): 100 µM; Ratio IC50 (Ovis aries [19]): 4; IC50 [20]: 8.6 µM |

— ChEMBL document CHEMBL1938313, “Influence of the skeleton on the cytotoxicity of flavonoids” (Bioorg Med Chem, 2012)
